Results from ChEMBL document CHEMBL1141557, “An expeditious one-pot synthesis of 1,6-dideoxy-N-alkylated nojirimycin derivatives and their inhibitory effects on the secretion of IFN-gamma and IL-4” (Bioorg Med Chem, 2008).
The source made the active and inactive calls. The calls are words filed in the database; no cut-off is given here.

Legend:
[1] = Inhibition of alpha glucosidase
How it was run: (§1)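 Enzyme added to substrate (0.4–5 mM) in 25 mM phosphate and nitrate buffer, with or without iminosugar at various concentrations. Substrates were p-nitrophenyl glycosides; β-galactosidase used o-nitrophenyl β-galactoside.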

[2] = Inhibition of alpha galactosidase; how it was run: as §1
[3] = Inhibition of alpha mannosidase; how it was run: as §1
[4] = Inhibition of beta galactosidase; how it was run: as §1
Splenocyte [5] = test: Inhibition of IL4-secretion in BALB/c mouse splenocytes at 60 uM after 72 hrs by ELISA; type: functional
How it was run: (§2)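 Splenocytes from BALB/c mouse spleens, red cells lysed with Tris–NH4Cl pH 7.2, in RPMI-1640 with 10% newborn calf serum; 5 × 10^5 cells per well. Cells pretreated 4 h with 10 µg/mL concanavalin A (type IV), then given compound and held 72 h at 37 °C, 5% CO2. IFN-γ or IL-4 in the supernatant measured by mouse cytokine ELISA, quantified from a standard curve (15.63–500 pg/mL).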

[6] = Inhibition of beta glucosidase; how it was run: as §1
[7] = target: T1, Beta-mannosidase (Homo sapiens) (UniProt O00462); test: Inhibition of beta-mannosidase; how it was run: as §1
T1 sequence (whole entry): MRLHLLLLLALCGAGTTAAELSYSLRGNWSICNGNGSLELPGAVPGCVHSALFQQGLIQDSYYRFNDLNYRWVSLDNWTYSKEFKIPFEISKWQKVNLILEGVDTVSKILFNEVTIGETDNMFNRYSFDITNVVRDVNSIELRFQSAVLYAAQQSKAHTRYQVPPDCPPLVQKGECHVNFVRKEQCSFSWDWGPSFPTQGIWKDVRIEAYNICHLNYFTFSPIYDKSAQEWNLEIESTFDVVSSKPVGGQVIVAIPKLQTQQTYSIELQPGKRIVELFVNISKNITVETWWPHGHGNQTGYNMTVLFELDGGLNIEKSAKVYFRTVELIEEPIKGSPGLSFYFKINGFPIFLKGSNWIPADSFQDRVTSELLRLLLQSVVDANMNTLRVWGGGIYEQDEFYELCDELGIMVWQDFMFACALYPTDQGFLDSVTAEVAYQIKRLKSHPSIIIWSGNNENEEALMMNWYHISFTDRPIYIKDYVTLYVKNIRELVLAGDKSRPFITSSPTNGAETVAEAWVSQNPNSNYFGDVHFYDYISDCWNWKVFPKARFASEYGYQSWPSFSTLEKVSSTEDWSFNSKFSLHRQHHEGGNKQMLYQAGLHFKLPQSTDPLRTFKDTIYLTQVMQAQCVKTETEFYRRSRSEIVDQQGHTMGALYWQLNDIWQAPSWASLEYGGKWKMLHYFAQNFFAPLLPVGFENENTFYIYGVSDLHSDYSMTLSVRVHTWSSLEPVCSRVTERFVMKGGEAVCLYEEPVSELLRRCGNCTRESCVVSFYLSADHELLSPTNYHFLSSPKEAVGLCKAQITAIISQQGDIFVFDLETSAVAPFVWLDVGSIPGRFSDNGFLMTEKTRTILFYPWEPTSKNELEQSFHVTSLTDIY

Splenocyte [8] = test: Inhibition of IFN-gamma secretion in BALB/c mouse splenocytes at 60 uM after 72 hrs by ELISA; type: functional; how it was run: as §2
[9] = Inhibition of alpha-L-fucosidase; how it was run: as §1
[10] = Inhibition of concanavalin A-induced BALB/c mouse splenocyte proliferation at 30 uM by MTT assay; type: functional
How it was run: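 Mouse splenocytes stimulated with concanavalin A; proliferation read by MTT assay as the mitochondrial dehydrogenase activity of surviving cells, with compound at 30 µM.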

SMILES	Activity [1]	Activity [2]	Activity [3]	Activity [4]	Activity [6]	Activity [7]	Activity [9]	IC50 [6]	IC50 [1]	IC50 [2]	IC50 [9]	IC50 [3]	inhibition at 60 µM (Splenocyte [5])	inhibition at 60 µM (Splenocyte [8])	inhibition at 30 µM [10]
OC[C@H]1NC[C@H](O)[C@@H](O)[C@@H]1O [DUVOGLUSTAT]	–	–	–	–	–	–	–	–	–	–	–	–	–	–	15.6%
C[C@@H]1[C@@H](O)[C@H](O)[C@@H](O)CN1C1CCCCC1	–	inactive	inactive	inactive	inactive	inactive	–	–	–	–	–	–	57%	9.1%	–
C[C@H]1NC[C@H](O)[C@@H](O)[C@@H]1O	–	inactive	inactive	inactive	inactive	inactive	–	–	–	–	–	–	58%	9%	–
CCCCCCCCCCN1C[C@H](O)[C@@H](O)[C@H](O)[C@H]1C	inactive	inactive	–	inactive	–	inactive	inactive	–	–	–	–	–	90%	61%	48.3%

Now from value to compound, other results behind:

Activity [1]	Activity [2]	Activity [3]	Activity [4]	Activity [6]	Activity [7]	Activity [9]	IC50 [6]	IC50 [1]	IC50 [2]	IC50 [9]	IC50 [3]	SMILES	inhibition at 60 µM (Splenocyte [5])	inhibition at 60 µM (Splenocyte [8])	inhibition at 30 µM [10]
inactive	inactive	inactive	inactive	inactive	inactive	–	–	–	–	–	–	COCCN1C[C@H](O)[C@@H](O)[C@H](O)[C@H]1C	58.8%	16%	–
–	inactive	inactive	–	–	inactive	inactive	> 2000 µM	–	–	–	–	CC(=O)NCCN1C[C@H](O)[C@@H](O)[C@H](O)[C@H]1C	59.7%	9%	–
–	–	–	–	–	inactive	–	540 µM	77 µM	234 µM	3000 µM	2000 µM	CCCCN1C[C@H](O)[C@@H](O)[C@H](O)[C@H]1C	44%	55.5%	–
inactive	inactive	inactive	inactive	–	inactive	–	34 µM	–	–	–	–	C[C@@H]1[C@@H](O)[C@H](O)[C@@H](O)CN1CCO	57%	29%	–
–	inactive	inactive	inactive	inactive	inactive	inactive	–	–	–	–	–	C[C@@H]1[C@@H](O)[C@H](O)[C@@H](O)CN1CCN	64%	41%	–
